A selection: hits, their analogues and other compounds. The true share with any hit is near 2.5%.
Bfl-1 A1 inh: inhibitors of the anti-apoptotic protein A1, read as caspase activation; MEF A1-2A-BIM cells, Caspase-Glo 3/7 luminescence, 3 h; percent of clofoctol response, vehicle zero; caspase activation, % (no concentration beside the values); AID 2462; 0.066% of 330,000 active;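 active means over half of replicate activation scores above 10%, or exactly half above 10 with the replicate mean above 10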
NTR1 agonist: NTR1 (human) agonism | P30989 | AID 493036 | NTR1-U2OS beta-arrestin-GFP spot imaging, agonist mode | 0.17% of 330,000 active | activation, % at 20 µM;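 active means activation at or above 40% of the spot to cytoplasm intensity ratio, with at least 20 cells analyzed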;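 further: 0% = DMSO without peptide and 100% = 100 nM NTR1 peptide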
Exocytosis inh: blocks lytic granule exocytosis; TALL-104 LAMP-1 surface exposure, flow cytometry; cells stimulated with thapsigargin and PMA; inhibition, % at 10 µM; 0.66% of 360,000 active; AID 651702;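 active means inhibition above about 55%, limit read from the data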
HGIII-sPLA2 inh: Blocks human group III sPLA2 activity | Q9NZ20 | QFRET BODIPY PC-A2 liposome hydrolysis, fluorescence | inhibition, % at 12.2 µM | 0.56% of 370,000 active;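 active means inhibition above mean plus 3 SD of compounds lying within the high and low control bounds, cut at about 19% in these data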;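 further: 0% = median of test compound wells and 100% = no enzyme DMSO wells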
MC4R antag cAMP: human MC4R antagonism in cAMP assay | P32245 | MC4R-expressing cells, MTII-stimulated cAMP, LANCE TR-FRET | inhibition, % at 6.5 µM | 0.48% of 360,000 active | AID 540295;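 active means inhibition above its plate's cutoff, the mean of tested wells on that plate plus 3 SD, cut at about 29% in these data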;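 further: 0% = Melanotan II alone and 100% = Melanotan II plus saturating MCL0020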
Target sequence (P32245 whole entry, looked up): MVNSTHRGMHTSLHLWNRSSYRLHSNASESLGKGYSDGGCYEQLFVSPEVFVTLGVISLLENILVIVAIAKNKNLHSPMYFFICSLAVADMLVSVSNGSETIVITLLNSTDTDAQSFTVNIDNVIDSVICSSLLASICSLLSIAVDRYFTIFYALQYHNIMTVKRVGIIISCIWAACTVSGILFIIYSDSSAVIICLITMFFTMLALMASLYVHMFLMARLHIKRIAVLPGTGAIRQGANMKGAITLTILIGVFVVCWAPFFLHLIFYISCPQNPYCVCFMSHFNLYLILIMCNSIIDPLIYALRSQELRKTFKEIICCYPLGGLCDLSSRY
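System – human MC4R-expressing U2OS cells · Also added – Melanotan II · Dosing – one concentration, 6.5 µM nominal · Timing – 30-min compound, 1-h challenge, 1-h detection, room temperature · Measured by – Eu-cAMP/anti-cAMP TR-FRET, emission 671 nm · Replicates – singlicate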
MC4R barr agon: human MC4R agonism via beta-arrestin | U2OS MC4R beta-arrestin complementation, luminescence; percent of melanotan II response, DMSO zero | activation, % at 8.9 µM | 0.98% of 360,000 active | P32245;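 active means activation above a per-plate cutoff, the mean activation of sample wells on that plate plus 3 SD, cut at about 8% in these data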
NTR1 ag confirm: NTR1 (human) agonism, confirmed. activation, % at 20 µM. NTR1-U2OS beta-arrestin-GFP translocation imaging. 38% of 480 active. shares compounds with NTR1 agonist;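 active means mean activation at 20 µM of at least 40%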;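 further: 0% = DMSO without peptide and 100% = 100 nM NTR1 peptide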
U2OS cAMP counter: counter-screen for MC4R antagonists: nonselective cAMP signaling inhibitors; inhibition, % at 6.5 µM; parental U2OS, forskolin cAMP, LANCE TR-FRET; 26% of 1,600 active; shares compounds with MC4R antag cAMP;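 active means mean inhibition over triplicates above the low-control well mean plus 3 SD, set per campaign, cut at about 13% in these data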;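 further: signal is single emission at 671 nm which falls as cellular cAMP rises; 0% = forskolin-stimulated wells and 100% = buffer without forskolin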
MC4R cAMP antag: human MC4R cAMP antagonism confirmation; shares compounds with MC4R antag cAMP; MC4R-expressing cells, MTII-stimulated cAMP, TR-FRET; inhibition, % at 6.5 µM; 27% of 1,600 active; AID 602195; in the data active means inhibition above about 29%;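 further: 0% = agonist stimulated wells alone and 100% = agonist stimulated wells plus saturating reference antagonist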
MC4R barr conf: human MC4R beta-arrestin agonism confirmation. shares compounds with MC4R barr agon. U2OS MC4R beta-arrestin recruitment, luminescence; scaled DMSO 0%, Melanotan II 100%. activation, % at 8.9 µM. 31% of 2,400 active. AID 602192;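 active means mean activation across replicates above the hit cutoff set in the earlier primary screen, cut at about 8% in these data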
MOR-DOR barr ag: counter-screen for MC4R agonists: agonists of mu-delta opioid heterodimer; AID 602194; 5.8% of 2,400 active; shares compounds with MC4R barr agon; U2OS PathHunter beta-arrestin, beta-gal luminescence; percent of deltorphin B response, DMSO zero; activation, % at 9.2 µM;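 active means mean activation across replicates exceeds the hit threshold derived in the earlier primary screen, cut at about 18% in these data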;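 further: 100% = deltorphin B at 0.9 µM final and 0% = DMSO alone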
Granule exo CP1: blocks lytic granule exocytosis. inhibition, % at 10 µM. AID 651954. shares compounds with Exocytosis inh. 11% of 1,500 active. TALL-104 cells, LAMP-1 externalization, flow cytometry; stimulated with PMA plus thapsigargin; in the data active means inhibition above about 60%;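 further: 0% = stimulated vehicle wells and 100% = unstimulated wells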
* = called active by the depositor; / = no result given.

SMILES	Bfl-1 A1 inh	NTR1 agonist	Exocytosis inh	HGIII-sPLA2 inh	MC4R antag cAMP	MC4R barr agon	NTR1 ag confirm	MC4R barr conf	MOR-DOR barr ag	Granule exo CP1	others
CC(=O)CC[C@H]1CC[C@]2(CCCN(C(=O)c3ccno3)C2)O1	/	/	/	1	/	/	/	/	/	/
CCOC(=O)c1cccc(NC(=O)CN(C)S(=O)(=O)c2cc3ccccc3s2)c1	/	/	/	-34	/	/	/	/	/	/
CCOC(=O)c1c(NC(C)=O)sc2c(OCC(O)CN(CC)CC)c(Br)ccc12 (stereo not given)	0	53*	68*	-2	16	0	47*	/	/	71*
Oc1oc(-c2ccccc2)nc1/C=N/c1ccccn1	-1	-3	-1	3	-5	3	/	/	/	/
COc1ccc(C(NC(=O)c2cc(OC)ccc2OC)c2ccccc2)cc1 (stereo not given)	1	2	-8	-6	2	1	/	/	/	/
Cc1c(CN2CCC(CO)(CCOc3ccccc3)CC2)[nH]c2c(Cl)cccc12	0	67*	92*	-21	5	22*	34	19*	17	13
COC(=O)COc1ccc(NC(=O)Cn2nc(-c3ccccc3)c3ccccc3c2=O)cc1	0	61*	6	-7	29*	0	15	/	/	/	U2OS cAMP counter=19*;MC4R cAMP antag=38*
Cc1ccc2nc(NC(=O)C3CCCN(S(=O)(=O)c4cccc5nonc45)C3)sc2c1 (stereo not given)	-1	-2	/	/	/	/	/	/	/	/
Nc1ccccc1C#CC(=O)c1ccccc1	1	71*	2	-1	54*	-1	83*	/	/	/	U2OS cAMP counter=26*;MC4R cAMP antag=52*
Cc1cccc(C(=O)Oc2ccc(/C=N/NC(=O)c3ccc(O)cc3)cc2)c1	-1	53*	38	-16	0	16*	14	6	3	/
COc1cccc(-c2csc(NC(=O)Nc3ccccc3)n2)c1	0	72*	88*	-33	0	2	23	/	/	-3
CC(C)c1ccc(/C=N/NC(=O)CN(c2cccc(Cl)c2Cl)S(C)(=O)=O)cc1	0	48*	15	-23	0	22*	40	6	8	/
CCCCC(=O)NC(c1ccc(OC)cc1)c1ccc2cccnc2c1O (stereo not given)	/	/	0	10	16	-1	/	/	/	/
CC1CCN(CCCNC(=O)c2ccc3c(=O)n(Cc4ccc(Cl)cc4)c(=S)[nH]c3c2)CC1	0	52*	71*	11	4	13*	57*	9.9*	9	11
CCOc1ccc(C(=O)CCC(=O)NCC(=O)Nc2ccc(F)c(F)c2F)cc1	/	/	0	2	6	2	/	/	/	/
C(=C\c1nc(N2CCCCCC2)c2ccccc2n1)/c1ccccc1	-2	42*	58*	-12	2	-3	17	/	/	32
O=C(NCc1ccccc1)[C@@H]1CCCN1C(=O)[C@H]1CCCN1C(=O)c1ccccc1C(F)(F)F	/	/	/	3	/	/	/	/	/	/
